In brackets after ≈: the same amount, converted by molar mass.
What was measured:
Salmonella typhimurium [1] = assay: Antibacterial activity against Salmonella Typhimurium ATCC 13311 treated for 24 hrs followed by sub-cultivated for 72 hrs by micro dilution method; assay type: functional, Salmonella enterica subsp. enterica serovar Typhimurium; conditions: Salmonella enterica
In short: (§1)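 2 µl from each well was serially subcultured into 100 µl fresh broth per well and incubated a further 72 h. MBC is the lowest concentration with no visible growth, taken as 99.5% killing of the original inoculum. Streptomycin and ampicillin were the positive controls.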

Listeria monocytogenes [2] = assay: Antibacterial activity against Listeria monocytogenes NCTC 7973 treated for 24 hrs followed by sub-cultivated for 72 hrs by micro dilution method; assay type: functional; in short: as §1
Enterobacter cloacae [3] = assay: Antibacterial activity against Enterobacter cloacae human isolate treated for 24 hrs followed by sub-cultivated for 72 hrs by micro dilution method; assay type: functional; in short: as §1
Aspergillus niger [4] = assay: Antifungal activity against Aspergillus niger ATCC 6275 after 72 hrs by serial dilution method; assay type: functional; conditions: ATCC 6275, 72 h
In short: (§2)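 Modified microdilution MIC. Spores were washed from malt agar cultures with sterile 0.85% saline containing 0.1% Tween 80 and adjusted to about 1.0 × 10^5 per 100 µl well in malt broth. Compounds were dissolved in DMSO (1 mg/ml). Plates incubated 72 h at 28 °C. MIC is the lowest concentration with no visible growth under a binocular microscope. Bifonazole and ketoconazole were the references.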

Listeria monocytogenes [5] = assay: Antibacterial activity against Listeria monocytogenes NCTC 7973 after 24 hrs by micro dilution method; assay type: functional; conditions: NCTC 7973, 24 h
In short: (§3)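 Microdilution MIC in 96-well plates. Bacterial suspensions adjusted in sterile saline to 1.0 × 10^5 CFU/ml, giving 1.0 × 10^4 cfu per well in LB broth. Compounds tested at up to 1 mg/ml. Plates incubated 24 h. MIC taken as the lowest concentration with no visible growth under a binocular microscope. OD at 655 nm was also read against a blank and the positive control. Streptomycin and ampicillin were the positive controls.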

Escherichia coli [6] = assay: Antibacterial activity against Escherichia coli ATCC 35210 after 24 hrs by micro dilution method; assay type: functional; conditions: ATCC 35210, 24 h; in short: as §3
Micrococcus flavus [7] = assay: Antibacterial activity against Micrococcus flavus ATCC 10240 after 24 hrs by micro dilution method; assay type: functional; conditions: ATCC 10240, 24 h; in short: as §3
Micrococcus flavus [8] = assay: Antibacterial activity against Micrococcus flavus ATCC 10240 treated for 24 hrs followed by sub-cultivated for 72 hrs by micro dilution method; assay type: functional; in short: as §1
Aspergillus versicolor [9] = assay: Antifungal activity against Aspergillus versicolor ATCC 11730 treated for 72 hrs followed by sub-cultivated for 5 days by serial dilution method; assay type: functional
In short: (§4)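 MFC obtained after the 72 h, 28 °C malt-broth microdilution (spore inoculum about 1.0 × 10^5 per well, compounds from 1 mg/ml DMSO). 2 µl was serially subcultured into 100 µl broth per well and incubated a further 5 days at 28 °C. MFC is the lowest concentration with no visible growth, taken as 99.5% killing of the original inoculum.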

Aspergillus flavus [10] = assay: Antifungal activity against Aspergillus flavus ATCC 9643 treated for 72 hrs followed by sub-cultivated for 5 days by serial dilution method; assay type: functional; in short: as §4
Talaromyces funiculosus [11] = assay: Antifungal activity against Penicillium funiculosum ATCC 36839 treated for 72 hrs followed by sub-cultivated for 5 days by serial dilution method; assay type: functional; in short: as §4
Aspergillus niger [12] = assay: Antifungal activity against Aspergillus niger ATCC 6275 treated for 72 hrs followed by sub-cultivated for 5 days by serial dilution method; assay type: functional; in short: as §4
Escherichia coli [13] = assay: Antibacterial activity against Escherichia coli ATCC 35210 treated for 24 hrs followed by sub-cultivated for 72 hrs by micro dilution method; assay type: functional; in short: as §1
Fulvia fulva [14] = assay: Antifungal activity against Fulvia fulva after 72 hrs by serial dilution method; assay type: functional; in short: as §2
Aspergillus versicolor [15] = assay: Antifungal activity against Aspergillus versicolor ATCC 11730 after 72 hrs by serial dilution method; assay type: functional; conditions: ATCC 11730, 72 h; in short: as §2
Aspergillus flavus [16] = assay: Antifungal activity against Aspergillus flavus ATCC 9643 after 72 hrs by serial dilution method; assay type: functional; conditions: ATCC 9643, 72 h; in short: as §2
Pseudomonas aeruginosa [17] = assay: Antibacterial activity against Pseudomonas aeruginosa ATCC 27853 treated for 24 hrs followed by sub-cultivated for 72 hrs by micro dilution method; assay type: functional; in short: as §1
Staphylococcus aureus [18] = assay: Antibacterial activity against Staphylococcus aureus ATCC 6538 after 24 hrs by micro dilution method; assay type: functional; conditions: ATCC 6538, 24 h; in short: as §3
Enterobacter cloacae [19] = assay: Antibacterial activity against Enterobacter cloacae human isolate after 24 hrs by micro dilution method; assay type: functional; in short: as §3
Staphylococcus aureus [20] = assay: Antibacterial activity against Staphylococcus aureus ATCC 6538 treated for 24 hrs followed by sub-cultivated for 72 hrs by micro dilution method; assay type: functional; in short: as §1
Aspergillus fumigatus [21] = assay: Antifungal activity against Aspergillus fumigatus human isolate after 72 hrs by serial dilution method; assay type: functional; in short: as §2
Trichoderma viride [22] = assay: Antifungal activity against Trichoderma viride IAM 5061 treated for 72 hrs followed by sub-cultivated for 5 days by serial dilution method; assay type: functional; in short: as §4
Salmonella typhimurium [23] = assay: Antibacterial activity against Salmonella Typhimurium ATCC 13311 after 24 hrs by micro dilution method; assay type: functional, Salmonella enterica subsp. enterica serovar Typhimurium; conditions: Salmonella enterica, ATCC 13311, 24 h; in short: as §3
Talaromyces funiculosus [24] = assay: Antifungal activity against Penicillium funiculosum ATCC 36839 after 72 hrs by serial dilution method; assay type: functional; conditions: ATCC 36839, 72 h; in short: as §2
Penicillium ochrochloron [25] = assay: Antifungal activity against Penicillium ochrochloron ATCC 9112 treated for 72 hrs followed by sub-cultivated for 5 days by serial dilution method; assay type: functional; in short: as §4
Fulvia fulva [26] = assay: Antifungal activity against Fulvia fulva treated for 72 hrs followed by sub-cultivated for 5 days by serial dilution method; assay type: functional; in short: as §4
Trichoderma viride [27] = assay: Antifungal activity against Trichoderma viride IAM 5061 after 72 hrs by serial dilution method; assay type: functional; conditions: IAM 5061, 72 h; in short: as §2
Bacillus cereus [28] = assay: Antibacterial activity against Bacillus cereus clinical isolate treated for 24 hrs followed by sub-cultivated for 72 hrs by micro dilution method; assay type: functional; in short: as §1
Penicillium ochrochloron [29] = assay: Antifungal activity against Penicillium ochrochloron ATCC 9112 after 72 hrs by serial dilution method; assay type: functional; conditions: ATCC 9112, 72 h; in short: as §2
Bacillus cereus [30] = assay: Antibacterial activity against Bacillus cereus clinical isolate after 24 hrs by micro dilution method; assay type: functional; in short: as §3
Aspergillus fumigatus [31] = assay: Antifungal activity against Aspergillus fumigatus human isolate treated for 72 hrs followed by sub-cultivated for 5 days by serial dilution method; assay type: functional; in short: as §4
Pseudomonas aeruginosa [32] = assay: Antibacterial activity against Pseudomonas aeruginosa ATCC 27853 after 24 hrs by micro dilution method; assay type: functional; conditions: ATCC 27853, 24 h; in short: as §3

Row | SMILES | MBC (Salmonella typhimurium [1]) [µM] | MBC (Listeria monocytogenes [2]) [µM] | MBC (Enterobacter cloacae [3]) [µM] | MIC (Aspergillus niger [4]) [µM] | MIC (Listeria monocytogenes [5]) [µM] | MIC (Escherichia coli [6]) [µM] | MIC (Micrococcus flavus [7]) [µM] | MBC (Micrococcus flavus [8]) [µM] | MFC (Aspergillus versicolor [9]) [µM] | MFC (Aspergillus flavus [10]) [µM] | MFC (Talaromyces funiculosus [11]) [µM] | MFC (Aspergillus niger [12]) [µM] | MBC (Escherichia coli [13]) [µM] | MIC (Fulvia fulva [14]) [µM] | MIC (Aspergillus versicolor [15]) [µM] | MIC (Aspergillus flavus [16]) [µM] | MBC (Pseudomonas aeruginosa [17]) [µM] | MIC (Staphylococcus aureus [18]) [µM] | MIC (Enterobacter cloacae [19]) [µM] | MBC (Staphylococcus aureus [20]) [µM] | further results
1 | COc1cc(Cc2n[nH]c(=S)n2C)c(S(=O)(=O)N(C)C)cc1OC | 270 (≈ 101 µg/mL) | 270 (≈ 101 µg/mL) | 270 (≈ 101 µg/mL) | 70 (≈ 26.1 µg/mL) | 270 (≈ 101 µg/mL) | 540 (≈ 201 µg/mL) | 270 (≈ 101 µg/mL) | 540 (≈ 201 µg/mL) | 270 (≈ 101 µg/mL) | 140 (≈ 52.1 µg/mL) | 270 (≈ 101 µg/mL) | 140 (≈ 52.1 µg/mL) | 540 (≈ 201 µg/mL) | 70 (≈ 26.1 µg/mL) | 140 (≈ 52.1 µg/mL) | 70 (≈ 26.1 µg/mL) | 540 (≈ 201 µg/mL) | 270 (≈ 101 µg/mL) | 270 (≈ 101 µg/mL) | 540 (≈ 201 µg/mL) | MIC (Aspergillus fumigatus [21]): 140 µM (≈ 52.1 µg/mL); MFC (Trichoderma viride [22]): 140 µM (≈ 52.1 µg/mL); MIC (Salmonella typhimurium [23]): 270 µM (≈ 101 µg/mL); MIC (Talaromyces funiculosus [24]): 140 µM (≈ 52.1 µg/mL); MFC (Penicillium ochrochloron [25]): 270 µM (≈ 101 µg/mL); MFC (Fulvia fulva [26]): 140 µM (≈ 52.1 µg/mL); MIC (Trichoderma viride [27]): 70 µM (≈ 26.1 µg/mL); MBC (Bacillus cereus [28]): 540 µM (≈ 201 µg/mL); MIC (Penicillium ochrochloron [29]): 140 µM (≈ 52.1 µg/mL); MIC (Bacillus cereus [30]): 270 µM (≈ 101 µg/mL); MFC (Aspergillus fumigatus [31]): 270 µM (≈ 101 µg/mL); MIC (Pseudomonas aeruginosa [32]): 540 µM (≈ 201 µg/mL)
2 | CCn1c(Cc2cc(OC)c(OC)cc2S(=O)(=O)N(C)C)n[nH]c1=S | 260 (≈ 100 µg/mL) | 520 (≈ 201 µg/mL) | 520 (≈ 201 µg/mL) | 70 (≈ 27.1 µg/mL) | 260 (≈ 100 µg/mL) | 260 (≈ 100 µg/mL) | 260 (≈ 100 µg/mL) | 520 (≈ 201 µg/mL) | 260 (≈ 100 µg/mL) | 260 (≈ 100 µg/mL) | 260 (≈ 100 µg/mL) | 130 (≈ 50.2 µg/mL) | 520 (≈ 201 µg/mL) | 70 (≈ 27.1 µg/mL) | 130 (≈ 50.2 µg/mL) | 70 (≈ 27.1 µg/mL) | 260 (≈ 100 µg/mL) | 260 (≈ 100 µg/mL) | 260 (≈ 100 µg/mL) | 520 (≈ 201 µg/mL) | MIC (Aspergillus fumigatus [21]): 130 µM (≈ 50.2 µg/mL); MFC (Trichoderma viride [22]): 130 µM (≈ 50.2 µg/mL); MIC (Salmonella typhimurium [23]): 260 µM (≈ 100 µg/mL); MIC (Talaromyces funiculosus [24]): 130 µM (≈ 50.2 µg/mL); MFC (Penicillium ochrochloron [25]): 260 µM (≈ 100 µg/mL); MFC (Fulvia fulva [26]): 70 µM (≈ 27.1 µg/mL); MIC (Trichoderma viride [27]): 70 µM (≈ 27.1 µg/mL); MBC (Bacillus cereus [28]): 520 µM (≈ 201 µg/mL); MIC (Penicillium ochrochloron [29]): 130 µM (≈ 50.2 µg/mL); MIC (Bacillus cereus [30]): 520 µM (≈ 201 µg/mL); MFC (Aspergillus fumigatus [31]): 260 µM (≈ 100 µg/mL); MIC (Pseudomonas aeruginosa [32]): 260 µM (≈ 100 µg/mL)
3 | CCCn1c(Cc2cc(OC)c(OC)cc2S(=O)(=O)N(C)C)n[nH]c1=S | 500 (≈ 200 µg/mL) | 250 (≈ 100 µg/mL) | 250 (≈ 100 µg/mL) | 60 (≈ 24 µg/mL) | 250 (≈ 100 µg/mL) | 500 (≈ 200 µg/mL) | 250 (≈ 100 µg/mL) | 500 (≈ 200 µg/mL) | 500 (≈ 200 µg/mL) | 130 (≈ 52.1 µg/mL) | 250 (≈ 100 µg/mL) | 130 (≈ 52.1 µg/mL) | 500 (≈ 200 µg/mL) | 60 (≈ 24 µg/mL) | 250 (≈ 100 µg/mL) | 60 (≈ 24 µg/mL) | 500 (≈ 200 µg/mL) | 500 (≈ 200 µg/mL) | 250 (≈ 100 µg/mL) | 500 (≈ 200 µg/mL) | MIC (Aspergillus fumigatus [21]): 130 µM (≈ 52.1 µg/mL); MFC (Trichoderma viride [22]): 130 µM (≈ 52.1 µg/mL); MIC (Salmonella typhimurium [23]): 500 µM (≈ 200 µg/mL); MIC (Talaromyces funiculosus [24]): 130 µM (≈ 52.1 µg/mL); MFC (Penicillium ochrochloron [25]): 250 µM (≈ 100 µg/mL); MFC (Fulvia fulva [26]): 130 µM (≈ 52.1 µg/mL); MIC (Trichoderma viride [27]): 60 µM (≈ 24 µg/mL); MBC (Bacillus cereus [28]): 500 µM (≈ 200 µg/mL); MIC (Penicillium ochrochloron [29]): 130 µM (≈ 52.1 µg/mL); MIC (Bacillus cereus [30]): 250 µM (≈ 100 µg/mL); MFC (Aspergillus fumigatus [31]): 250 µM (≈ 100 µg/mL); MIC (Pseudomonas aeruginosa [32]): 500 µM (≈ 200 µg/mL)

From ChEMBL document CHEMBL1944580, “Synthesis of novel sulfonamide-1,2,4-triazoles, 1,3,4-thiadiazoles and 1,3,4-oxadiazoles, as potential antibacterial and antifungal agents. Biological evaluation and conformational analysis studies” (2012)
